TRPC4 inh: inhibitors of mouse TRPC4 channel, primary screen, Fluo4 calcium, HEK293 TRPC4beta/mu-opioid cells | Short transient receptor potential channel 4 (Mus musculus), Q9QUQ5 | AID 2247, 2010 | B-score at 10 µM | 300,000 tested, 0.39% active | DAMGO-evoked Fluo4 calcium flux; hits give low values;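 active means B-score over 3 SD under the library average, no early fluorescence shift, positive overall ratio signal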
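material = TRPC4beta/mu-opioid receptor HEK293 cell line | probe or stimulus = sequential submaximal and maximal DAMGO stimulation | compound dosing = one concentration per compound | measured by = Fluo4 Ca2+ flux fluorescence | evaluation = integrated fluorescence ratio relative to baseline, converted to per-well B score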
TRPC4 act: activators of mouse TRPC4 channel, primary screen, Fluo4 calcium, HEK293 TRPC4beta/mu-opioid cells. Short transient receptor potential channel 4 (Mus musculus), Q9QUQ5. AID 2237, 2010. Fluo4 calcium fluorescence; hits give high values. 310,000 tested, 0.49% active. B-score at 10 µM;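 active means B-score above 5 SD of library B-scores, and initial fluorescence ratio not above library mean plus 5 SD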;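 further: positive B-score marks a calcium rise read as TRPC4 activation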
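Assay system: HEK293 stable line with TRPC4beta plus mu-opioid receptor; schedule: 45 min room-temperature Fluo4 loading, 110 s read; technique: kinetic Fluo4 calcium fluorescence; evaluation: integrated baseline-normalised fluorescence ratio, converted to per-well B score; controls: buffer (low) and maximal DAMGO (high)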
TRPC6 activator: mouse TRPC6 channel activators, primary screen, cell-based, HEK293, membrane potential dye; 310,000 tested, 0.13% active; B-score at 10 µM; HEK293-TRPC6 membrane potential dye fluorescence; hits give high values; AID 2550, 2010; Short transient receptor potential channel 6 (Mus musculus), Q61143;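 active means B-score of the integrated fluorescence ratio above library mean plus 3 SD, and starting fluorescence ratio within library mean plus 5 SD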;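 further: higher score means more depolarization so channel activation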
Target sequence (Q61143 whole entry, looked up): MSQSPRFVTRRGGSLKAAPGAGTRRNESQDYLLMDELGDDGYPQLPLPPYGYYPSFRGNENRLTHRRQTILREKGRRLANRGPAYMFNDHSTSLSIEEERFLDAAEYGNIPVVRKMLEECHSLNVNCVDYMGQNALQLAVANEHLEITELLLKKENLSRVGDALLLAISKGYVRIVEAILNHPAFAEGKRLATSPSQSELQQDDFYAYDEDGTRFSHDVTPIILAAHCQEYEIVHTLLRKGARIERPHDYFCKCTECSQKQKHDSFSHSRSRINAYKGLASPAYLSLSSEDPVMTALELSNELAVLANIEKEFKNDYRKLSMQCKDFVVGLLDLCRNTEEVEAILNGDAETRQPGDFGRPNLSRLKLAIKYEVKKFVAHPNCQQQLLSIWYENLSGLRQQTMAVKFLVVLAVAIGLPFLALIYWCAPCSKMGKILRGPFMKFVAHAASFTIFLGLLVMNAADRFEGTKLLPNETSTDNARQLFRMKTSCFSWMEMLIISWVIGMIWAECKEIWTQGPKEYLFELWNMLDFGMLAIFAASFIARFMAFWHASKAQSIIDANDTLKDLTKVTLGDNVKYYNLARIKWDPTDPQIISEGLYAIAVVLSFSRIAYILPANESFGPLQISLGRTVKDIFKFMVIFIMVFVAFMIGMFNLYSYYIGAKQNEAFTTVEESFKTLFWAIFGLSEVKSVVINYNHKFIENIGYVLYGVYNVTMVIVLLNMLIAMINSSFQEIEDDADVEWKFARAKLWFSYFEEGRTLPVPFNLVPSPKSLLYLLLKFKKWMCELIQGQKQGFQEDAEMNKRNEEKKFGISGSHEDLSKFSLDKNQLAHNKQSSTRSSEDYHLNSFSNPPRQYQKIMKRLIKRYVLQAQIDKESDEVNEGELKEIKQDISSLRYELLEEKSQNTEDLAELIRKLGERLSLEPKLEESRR
TRPC4 potent: positive allosteric modulators of TRPC4, primary screen, cell-based, mouse TRPC4beta, HEK293 mu-opioid, Fluo-4 calcium; DAMGO EC20, Fluo-4 Ca2+ flux; hits give high values; Short transient receptor potential channel 4 (Mus musculus), Q9QUQ5; 310,000 tested, 0.42% active; B-score at 10 µM;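 active means B-score of calcium response area above 5 SD of library B-scores, with initial fluorescence ratio within 5 SD of library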;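 further: B-score of integrated fluorescence ratio over time as area under calcium response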
Yeast superoxide: reduction of superoxide in aged yeast, primary screen, HTS; S. cerevisiae aged cells, superoxide DHE fluorescence; hits give low values; superoxide response (% of plate mean), % at 10 µM; 330,000 tested, 0.18% active; AID 2690, 2010;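 active means superoxide response under a set limit, about three screen SD below normal, cut at about 65% in these data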;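 further: yeast aged for seven days with compound at 30 °C before DHE staining; 100% = average MFI of all compound-treated wells on the plate with controls excluded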
TRPC6 inhibitor: mouse TRPC6 channel inhibitors, primary screen, cell-based, HEK293, membrane potential dye. ACh-evoked depolarization; hits give low values. B-score at 10 µM. 310,000 tested, 1.1% active. AID 2553, 2010;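 active means B-score under library mean minus 3 SD, initial fluorescence not abnormally high, positive integrated signal ratio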;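 further: B-score derived from integrated fluorescence ratio over the kinetic read; more negative B-score means stronger inhibition of depolarization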
TRPC4 spec 2: second check of whether TRPC6 inhibitors also affect mouse TRPC4 | AID 2776 | 920 tested, 42% active | inhibition, % at 10 µM | HEK293 TRPC4/MOR, membrane potential dye fluorescence; channel activated by saturating DAMGO dose | shares compounds with TRPC6 inhibitor;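 active means compounds whose fluorescence signal differed from control wells by over 3 SD, either direction, in both duplicate plates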
TRPC4 spec: mouse TRPC4 modulation by TRPC6 hits, confirmation, selectivity assay for TRPC6 inhibitor project, cell-based, HEK293 TRPC4/mu-opioid, membrane potential dye | shares compounds with TRPC6 inhibitor | membrane potential fluorescence | activity change, negative = inhibition, % at 10 µM | 920 tested, 61% active | AID 2777, 2010;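 active means rise or fall in signal beyond 3 SD of buffer-only wells in both replicate plates, either sign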;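 further: integrated kinetic ratio of fluorescence range over baseline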
HEK293 MPD ctr 2-1: nonspecific membrane potential effects, parental HEK293, confirmation, counter-screen for TRPC6 inhibitor project, cell-based, second counter screen; parental HEK293 membrane potential dye fluorescence; maximal acetylcholine challenge after compound addition; AID 2779, 2010; signal change vs control, % at 10 µM; shares compounds with TRPC6 inhibitor; 920 tested, 31% active;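 active means membrane potential signal moving either way by over 3 SD of the maximum-effect control, in both duplicate plates, meaning non-specific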
HEK293 MPD ctr-1: membrane potential modulation in parental HEK293, confirmation, counter-screen for TRPC6 inhibitor project, cell-based; shares compounds with TRPC6 inhibitor; parental HEK293 membrane potential dye fluorescence; membrane potential signal change, % at 10 µM; 920 tested, 60% active;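 active means membrane potential signal shifting up or down by more than 3 SD of buffer-only wells, on both duplicate plates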
HEK293 MPD ctr-2: parental HEK293 membrane potential modulation, confirmation, counter-screen for TRPC6 modulator project, cell-based; shares compounds with TRPC6 inhibitor; membrane potential dye fluorescence; membrane potential signal change, % at 10 µM; 2,400 tested, 51% active; AID 488924, 2010;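 active means membrane potential signal moves up or down beyond 5 SD from buffer-only wells, on both duplicate plates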
HEK293 MPD ctr 2-2: second counter-screen for TRPC6 modulators: effect in parental HEK293 cells | shares compounds with TRPC6 inhibitor | membrane potential dye fluorescence; after compound, maximal acetylcholine stimulation | inhibition, % at 10 µM | 2,400 tested, 14% active | AID 488926;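 active means membrane potential signal drops by more than 5 SD from the mean control signal, in both duplicate plates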;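 further: plate controls were acetylcholine ECmax control wells for no effect and buffer only wells for full effect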
TRPC4 ctr mod: TRPC4 modulation by TRPC6 hit compounds, confirmation, selectivity assay for TRPC6 modulator project, cell-based, HEK293 TRPC4/mu-opioid, membrane potential dye, mouse. 2,400 tested, 69% active. AID 488927, 2010. percent change from control (negative = decrease, positive = increase), % at 10 µM. shares compounds with TRPC6 inhibitor. membrane potential fluorescence;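 active means membrane potential signal moved up or down beyond 5 SD of buffer control wells, in both duplicate plates, actives on both sides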;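 further: plate controls were assay buffer wells for no effect and DAMGO maximal-effect wells for full effect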
TRPC4 ctr inh 2: second check of whether TRPC6 modulators also affect mouse TRPC4 | shares compounds with TRPC6 inhibitor | HEK293 TRPC4/mu-opioid, membrane potential dye fluorescence; stimulated with maximal-effect DAMGO | inhibition, % at 10 µM | 2,400 tested, 55% active | AID 488928;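 active means drop in membrane potential signal beyond 5 SD of the control wells in both duplicate plates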;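 further: TRPC4 counter screen for TRPC6 hits run under conditions tuned for TRPC6 not TRPC4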
TRPC6 inh conf: mouse TRPC6 channel inhibitors, confirmation, HEK293 cells, membrane potential dye, duplicate | shares compounds with TRPC6 inhibitor | ACh-evoked depolarization | inhibition, % at 10 µM | 3,300 tested, 43% active | AID 488960, 2010;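 active means fluorescence ratio falls more than 5 SD below the full-stimulation control mean, in both duplicate runs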;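 further: integrated fluorescence ratio of peak minus minimum over baseline after agonist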
TRPC6 act confirm: mouse TRPC6 channel activators, confirmation, HEK293 cells, membrane potential dye, duplicate; shares compounds with TRPC6 inhibitor; HEK293-TRPC6 membrane potential dye fluorescence, FDSS; activation, % at 10 µM; 2,800 tested, 11% active;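 active means ratio signal rise beyond 5 SD above unstimulated control wells' mean, seen in both duplicate runs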;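 further: plate controls were buffer EC0 wells for no effect and acetylcholine ECmax response for full effect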
* marks the source's active call; other numbers are inactive results; i = inactive; · = no result shown. Hits are enriched below; roughly 2.3% of the tested compounds scored in any of these assays.

SMILES | TRPC4 inh | TRPC4 act | TRPC6 activator | TRPC4 potent | Yeast superoxide | TRPC6 inhibitor | HEK293 MPD ctr-2 | HEK293 MPD ctr 2-2 | TRPC4 ctr mod | TRPC4 ctr inh 2 | TRPC6 inh conf | TRPC6 act confirm | others
CC(C)c1ccc(S(=O)(=O)N2CCN(C(=O)C3CC3C)CC2)cc1 (stereo not given) | i | i | 16* | i | 92 | -10* | i | i | 17%* | i | 112%* | 145%*
Cc1ccc(-n2ncc(C(=O)N3CCN(C(=O)c4ccco4)CC3)c2C2CCN(C(=O)OC(C)(C)C)CC2)cc1C | i | i | i | i | 102 | -5.6* | i | i | i | i | i | ·
Cc1ccc2c(c1)C1C=CCC1C(C(=O)NCCCN1CCOCC1)N2 (stereo not given) | i | i | i | i | 105 | i | · | · | · | · | · | ·
Cc1ccccc1Nc1c(-c2ccncc2)nc2ccc(Br)cn12 | i | i | i | i | 100 | -7* | -131%* | i | -39%* | 94%* | 64%* | i
O=C(CSc1nc2ccccc2n1S(=O)(=O)c1cccc([N+](=O)[O-])c1)NCc1cccs1 | i | i | i | i | 117 | i | · | · | · | · | · | ·
O=C(N/N=C/c1ccc([N+](=O)[O-])s1)c1ccccc1Br | i | i | i | i | 107 | i | · | · | · | · | · | ·
O=C(CCOc1ccccc1)NCC(c1ccco1)N1CCCCC1 (stereo not given) | i | i | i | i | 105 | -5.6* | i | i | 12%* | i | i | ·
O=C(OCCN1CCCCC1)C1(c2ccccc2)CCCC1 | i | i | i | i | 97 | -7.4* | · | · | · | · | 83%* | · | TRPC4 spec 2=i;TRPC4 spec=19%*;HEK293 MPD ctr 2-1=21%*;HEK293 MPD ctr-1=16%*
O=C(Nc1ccc(-n2cnnn2)cc1)c1cn2ccccc2n1 | i | i | i | i | 102 | -5.1* | i | i | i | i | i | i
CCOc1cccc2sc(N(CCN(CC)CC)C(=O)c3cccc([N+](=O)[O-])c3)nc12 | i | i | i | i | 103 | -5* | i | i | -10%* | 62%* | i | ·
Cc1c(C(=O)OCC(=O)NCCc2ccc(S(N)(=O)=O)cc2)oc2ccccc12 | · | · | · | · | 80 | · | · | · | · | · | · | ·
Cc1ccc(S(=O)(=O)N(C)c2ccccc2)cc1 | i | i | i | i | 94 | i | · | · | · | · | · | ·
Cc1ccc(NC(=O)C2CCCCC2C(=O)O)cc1Cl (stereo not given) | i | i | i | i | 86 | i | · | · | · | · | · | ·
Nc1ccc(O)c2c1C(=O)c1ccccc1C2=O | i | i | i | i | 108 | -8.2* | -85%* | i | -40%* | 66%* | 42%* | i
COc1ccc(-n2cc(-c3ccccc3)c3c(N4CCOCC4)ncnc32)cc1 | i | i | i | i | 105 | i | · | · | · | · | · | ·
COc1ccc(NC(=S)NNC(=O)c2cccs2)cc1 | i | i | i | i | 91 | i | · | · | · | · | · | ·
OCC1(CCc2ccccc2)CCN(C/C=C/c2ccccc2)CC1 | i | i | i | i | 92 | i | · | · | · | · | · | ·
CC(C)(C)C(=O)Nc1cc(S(=O)(=O)N2CCCCC2)ccc1N1CCCCC1 | i | i | 16* | i | 95 | -10* | 180%* | i | 20%* | i | 43%* | 74%*
CC[N+](C)(CC)CCC/C(=N/O)C(O)(c1ccccc1)c1ccccc1 | i | i | i | i | 97 | -8.5* | · | · | · | · | 71%* | i | TRPC4 spec 2=i;TRPC4 spec=i;HEK293 MPD ctr 2-1=3.5%*;HEK293 MPD ctr-1=i
COc1cc(/C=C2/C(=O)ON=C2c2ccccc2)ccc1O | i | i | i | i | 88 | i | · | · | · | · | · | ·

High-throughput results: PubChem, several laboratories
